Data from ChEMBL document CHEMBL1126841, “Synthesis and structure-activity relationships of 1-acyl-4-((2-methyl-3-pyridyl)cyanomethyl)piperazines as PAF antagonists” (J Med Chem, 1993).

Tests used:
[1] = molecular target: Platelet-activating factor receptor (Mus musculus) (UniProt Q62035); test: Dose required to inhibit PAF-induced mortality by 50% in mice; format: functional; conditions: Mus sp.
Summary of the method: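 Male Swiss mice (22-26 g), groups of 10; test compound given po (20 mL/kg), controls 1% Tween 80. 60 min later, C18-PAF 100 µg/kg plus propanolol 1 mg/kg injected into a lateral tail vein. Mortality scored 2 h after PAF; % inhibition vs controls. ID50 from linear regression of one curve, ≥4 points. Initial dose 3 mg/kg; further doses only if >50% inhibition.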

[2] = molecular target: Platelet-activating factor receptor (Rattus norvegicus) (UniProt P46002); test: Intravenous dose required to reduce the arterial blood pressure caused by PAF by 50% in rats; format: functional
Summary of the method: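 Male Sprague-Dawley rats (180-220 g) under pentobarbital anesthesia (50 mg/kg ip); carotid blood pressure recorded. Compound in saline given iv (femoral vein) 3 min before PAF 0.5 µg/kg iv; controls got vehicle. % inhibition of hypotension vs controls. ID50 from linear regression of one curve, ≥4 doses, each the mean of ≥2 independent experiments.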

[3] = Inhibition of PAF-induced platelet aggregation
[4] = organism: Oryctolagus cuniculus; test: In vitro inhibition of PAF-induced platelet aggregation in male rabbits

Chain of Platelet-activating factor receptor (Mus musculus) (Q62035 whole entry): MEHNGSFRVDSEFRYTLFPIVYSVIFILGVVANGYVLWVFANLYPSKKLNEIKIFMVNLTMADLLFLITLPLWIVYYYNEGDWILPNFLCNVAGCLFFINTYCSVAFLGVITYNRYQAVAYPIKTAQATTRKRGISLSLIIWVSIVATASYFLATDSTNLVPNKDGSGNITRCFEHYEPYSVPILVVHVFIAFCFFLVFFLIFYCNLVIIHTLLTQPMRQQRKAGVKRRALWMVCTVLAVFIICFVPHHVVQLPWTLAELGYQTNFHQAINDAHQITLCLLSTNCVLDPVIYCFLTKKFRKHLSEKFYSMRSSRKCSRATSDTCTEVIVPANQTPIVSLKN
Chain of Platelet-activating factor receptor (Rattus norvegicus) (P46002 whole entry): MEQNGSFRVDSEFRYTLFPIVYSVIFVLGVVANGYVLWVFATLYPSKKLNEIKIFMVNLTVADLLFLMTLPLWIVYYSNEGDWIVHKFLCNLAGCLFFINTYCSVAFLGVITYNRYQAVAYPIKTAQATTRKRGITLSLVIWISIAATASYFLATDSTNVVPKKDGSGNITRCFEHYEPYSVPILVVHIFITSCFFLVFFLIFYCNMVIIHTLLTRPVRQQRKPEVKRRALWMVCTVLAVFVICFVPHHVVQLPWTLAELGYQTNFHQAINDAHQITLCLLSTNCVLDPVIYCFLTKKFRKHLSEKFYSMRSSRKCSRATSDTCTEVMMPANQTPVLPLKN

Structure (SMILES)	ID50 [1] [mg/kg]	ID50 [2] [mg/kg]	IC50 [3] [nM]	IC50 [4] [nM]
Cc1ncccc1C(C#N)N1CCN(C(=O)[C@H](CO)NC(c2ccccc2)c2ccccc2)CC1 (some centres undefined)	2.4	0.02	–	–
CCOC(=O)C(CC(=O)N1CCN(C(C#N)c2cccnc2C)CC1)(c1ccccc1)c1ccccc1 (centres undefined)	> 3	0.12	–	–
Cc1ncccc1C(C#N)N1CCN(C(=O)CC(O)(c2ccccc2)c2cccnc2)CC1 (centres undefined)	1	0.042	–	–
CNC(=O)C(CC(=O)N1CCN(C(C#N)c2cccnc2C)CC1)c1ccccc1 (centres undefined)	0.78	0.05	–	–
Cc1ncccc1C(C#N)N1CCN(C(=O)CC(NC(=O)OCC(C)C)c2ccccc2)CC1 (centres undefined)	> 3	0.017	–	–
N#CC(c1cccnc1)N1CCN(C(=O)CC(c2ccccc2)c2ccccc2)CC1 (centres undefined)	–	–	20	–
Cc1ncccc1C(CO)N1CCN(C(=O)CC(c2ccccc2)c2ccccc2)CC1 (centres undefined)	> 3	–	–	–
Cc1ncccc1C(C#N)N1CCN(C(=O)CC(NC(=O)Oc2ccccc2)c2ccccc2)CC1 (centres undefined)	> 3	0.036	–	–
COC(=O)NC(CC(=O)N1CCN(C(C#N)c2cccnc2C)CC1)c1ccc(C(F)(F)F)cc1 (centres undefined)	1.6	0.014	–	–
Cc1ncccc1C(C#N)N1CCN(C(=O)CN(C(c2ccccc2)c2ccccc2)S(C)(=O)=O)CC1 (centres undefined)	> 3	0.083	–	–
N#CC(c1cccnc1)N1CCN(C(=O)C=C(c2ccccc2)c2ccccc2)CC1 (centres undefined)	–	–	–	10
Cc1ncccc1C(C#N)N1CCN(C(=O)CC(NS(C)(=O)=O)c2ccccc2)CC1 (centres undefined)	1	0.017	–	–
C=CCNC(CC(=O)N1CCN(C(C#N)c2cccnc2C)CC1)c1ccccc1 (centres undefined)	1	–	–	–
COC(=O)N(Cc1ccccc1)C(CC(=O)N1CCN(C(C#N)c2cccnc2C)CC1)c1ccccc1 (centres undefined)	3	0.066	–	–
Cc1ncccc1C(C#N)N1CCN(C(=O)CCNC(c2ccccc2)c2ccccc2)CC1 (centres undefined)	0.62	0.044	–	–
Cc1ncccc1C(C#N)N1CCN(C(=O)CC(O)(c2ccccc2)C(F)(F)F)CC1 (centres undefined)	0.44	0.013	–	–
Cc1ncccc1C(C#N)N1CCN(C(=O)CNC(c2ccc(F)cc2)c2ccc(F)cc2)CC1 (centres undefined)	3	0.049	–	–
CNC(CC(=O)N1CCN(C(C#N)c2cccnc2C)CC1)c1ccccc1 (centres undefined)	3	0.067	–	–
Cc1ncccc1C(C#N)N1CCN(C(=O)CC(NC(=O)c2ccccc2)c2ccccc2)CC1 (centres undefined)	> 3	0.056	–	–
CO/N=C(/C)C(c1cccnc1C)N1CCN(C(=O)CC(c2ccccc2)c2ccccc2)CC1 (centres undefined)	> 3	–	–	–
Cc1ncccc1C(C#N)N1CCN(C(=O)CC(c2ccccc2)N2CCCS2(=O)=O)CC1 (centres undefined)	> 3	0.048	–	–
Cc1ncccc1C(C#N)N1CCN(C(=O)CC(O)(c2ccc(F)cc2)c2ccc(F)cc2)CC1 (centres undefined)	> 3	0.051	–	–
CC(=O)N(CC(=O)N1CCN(C(C#N)c2cccnc2C)CC1)C(c1ccccc1)c1ccccc1 (centres undefined)	2	0.039	–	–
CC(=O)NC(CC(=O)N1CCN(C(C#N)c2cccnc2C)CC1)c1ccccc1 (centres undefined)	0.09	0.035	–	–

Structure (SMILES)	ID50 [1] [mg/kg]	ID50 [2] [mg/kg]	IC50 [3] [nM]	IC50 [4] [nM]
CCOC(=O)C(c1cccnc1C)N1CCN(C(=O)CC(c2ccccc2)c2ccccc2)CC1 (centres undefined)	> 30	–	–	–
Cc1ncccc1C(C#N)N1CCN(C(=O)CC(N)c2ccccc2)CC1 (centres undefined)	> 3	0.92	–	–
N#CC(c1cccnc1)N1CCN(C(=O)CNC(c2ccccc2)c2ccccc2)CC1 (centres undefined)	5.9	0.023	9.1	–
Cc1ncccc1C(C#N)N1CCN(C(=O)CC(NC(=O)N2CCCC2)c2ccccc2)CC1 (centres undefined)	0.97	0.055	–	–
Cc1ncccc1C(C#N)N1CCN(C(=O)CC(NS(=O)(=O)c2ccccc2)c2ccccc2)CC1 (centres undefined)	> 3	0.04	–	–
Cc1ncccc1C(C#N)N1CCN(C(=O)/C=C(/c2ccccc2)C(F)(F)F)CC1 (centres undefined)	> 3	–	–	–
Cc1ncccc1C(C#N)N1CCN(C(=O)CC(c2ccccc2)n2cccc2)CC1 (centres undefined)	1	0.014	–	–
Cc1ncccc1C(C#N)N1CCN(C(=O)[C@H](C)NC(c2ccccc2)c2ccccc2)CC1 (some centres undefined)	1.6	0.025	–	–
Cc1ncccc1C(C#N)N1CCN(C(=O)CSC(c2ccccc2)c2ccccc2)CC1 (centres undefined)	> 3	0.058	–	–
Cc1ncccc1C(C#N)N1CCN(C(=O)CC(C)c2ccccc2)CC1 (centres undefined)	> 3	0.039	–	–
Cc1ncccc1C(C#N)N1CCN(C(=O)CC(C)(O)c2ccccc2)CC1 (centres undefined)	> 3	0.029	–	–
Cc1ncccc1C(C#N)N1CCN(C(=O)CCC(c2ccccc2)c2ccccc2)CC1 (centres undefined)	> 3	0.028	–	–
CCc1ncccc1C(C#N)N1CCN(C(=O)CNC(c2ccccc2)c2ccccc2)CC1 (centres undefined)	0.7	0.063	–	–
Cc1ncccc1C(C#N)N1CCN(C(=O)CC(NCc2ccccc2)c2ccccc2)CC1 (centres undefined)	1.2	0.035	–	–
COC(=O)N(C)C(CC(=O)N1CCN(C(C#N)c2cccnc2C)CC1)c1ccccc1 (centres undefined)	2	0.036	–	–
Cc1ncccc1C(C#N)N1CCN(C(=O)CC(NC(=O)c2cccnc2)c2ccccc2)CC1 (centres undefined)	0.41	0.029	–	–
Cc1ncccc1C(C#N)N1CCN(C(=O)CC(c2ccccc2)c2ccccc2)CC1 (centres undefined)	0.9	0.015	–	–
C#CCNC(CC(=O)N1CCN(C(C#N)c2cccnc2C)CC1)c1ccccc1 (centres undefined)	3	–	–	–
Cc1ncccc1C(C#N)N1CCN(C(=O)C=C(c2ccccc2)c2ccccc2)CC1 (centres undefined)	2.2	0.038	–	–
N#CC(c1cccnc1)N1CCN(C(=O)CCNC(c2ccccc2)c2ccccc2)CC1 (centres undefined)	–	–	53	–
Cc1ncccc1C(C#N)N1CCN(C(=O)CNC2c3ccccc3-c3ccccc32)CC1 (centres undefined)	> 3	0.085	–	–
Cc1ncccc1C(C#N)N1CCN(C(=O)CON=C(c2ccccc2)c2ccccc2)CC1 (centres undefined)	> 3	0.071	–	–
N#CC(c1cccnc1)N1CCN(C(=O)CC(O)(c2ccccc2)c2ccccc2)CC1 (centres undefined)	–	–	–	21
Cc1ncccc1C(C#N)N1CCN(C(=O)/C=C(\c2ccccc2)C(F)(F)F)CC1 (centres undefined)	> 3	0.12	–	–

Structure (SMILES)	ID50 [1] [mg/kg]	ID50 [2] [mg/kg]	IC50 [3] [nM]	IC50 [4] [nM]
Cc1ncccc1C(C#N)N1CCN(C(=O)CS(=O)(=O)C(c2ccccc2)c2ccccc2)CC1 (centres undefined)	> 3	0.11	–	–
Cc1ncccc1C(C#N)N1CCN(C(=O)CC(c2ccccc2)N(Cc2ccccc2)Cc2ccccc2)CC1 (centres undefined)	> 3	0.068	–	–
C#CC(c1cccnc1C)N1CCN(C(=O)CNC(c2ccccc2)c2ccccc2)CC1 (centres undefined)	> 3	–	–	–
CCOC(=O)NC(CC(=O)N1CCN(C(C#N)c2cccnc2C)CC1)c1ccccc1 (centres undefined)	0.23	0.025	–	–
Cc1ncccc1C(C#N)N1CCN(C(=O)CC(NC(N)=O)c2ccccc2)CC1 (centres undefined)	> 3	–	–	–
Cc1ncccc1C(C#N)N1CCN(C(=O)CC(O)(c2ccccc2)c2ccccc2)CC1 (centres undefined)	0.69	0.039	–	–
Cc1ncccc1C(C#N)N1CCN(C(=O)CC(c2ccccc2)C(F)(F)F)CC1 (centres undefined)	> 3	0.023	–	–
Cc1ncccc1C(C#N)N1CCN(C(=O)CC(c2ccccc2)N2CCCC2=O)CC1 (centres undefined)	0.13	0.026	–	–
Cc1ncccc1C(C#N)N1CCN(C(=O)CC(c2ccccc2)N2CCCC2)CC1 (centres undefined)	–	0.22	–	–
Cc1ncccc1C(C#N)N1CCN(C(=O)C(C)(C)C(F)(c2ccccc2)c2ccccc2)CC1 (centres undefined)	> 3	0.34	–	–
Cc1ncccc1C(C#N)N1CCN(C(=O)CC(c2ccccc2)N2CCOC2=O)CC1 (centres undefined)	1	0.029	–	–
Cc1ncccc1C(C#N)N1CCN(C(=O)CC(NC(=O)c2ncccc2O)c2ccccc2)CC1 (centres undefined)	3	0.036	–	–
Cc1ncccc1C(C#N)N1CCN(C(=O)[C@@H](C)NC(c2ccccc2)c2ccccc2)CC1 (some centres undefined)	> 3	–	–	–
Cc1ncccc1C(C#N)N1CCN(C(=O)COC(c2ccccc2)c2ccccc2)CC1 (centres undefined)	> 3	0.048	–	–
Cc1ncccc1C(C#N)N1CCN(C(=O)CN(C=O)C(c2ccccc2)c2ccccc2)CC1 (centres undefined)	1.5	0.016	–	–
Cc1ncccc1C(C#N)N1CCN(C(=O)CNC(C)(c2ccccc2)c2ccccc2)CC1 (centres undefined)	> 3	0.057	–	–
Cc1ncccc1C(C#N)N1CCN(C(=O)CC(Nc2ccccc2)c2ccccc2)CC1 (centres undefined)	0.27	0.042	–	–
Cc1ncccc1C(C#N)N1CCN(C(=O)C[S+]([O-])C(c2ccccc2)c2ccccc2)CC1 (centres undefined)	> 3	0.034	–	–
Cc1ncccc1C(C#N)N1CCN(C(=O)CC(NC(=O)OCc2ccccc2)c2ccccc2)CC1 (centres undefined)	> 3	0.018	–	–
Cc1ncccc1C(C#N)N1CCN(C(=O)CC(NC(=O)OC(C)(C)C)c2ccccc2)CC1 (centres undefined)	1.2	0.049	–	–
Cc1ncccc1C(C#N)N1CCN(C(=O)CC(NC(=O)c2cccnc2O)c2ccccc2)CC1 (centres undefined)	> 3	0.12	–	–
Cc1ncccc1C(C#N)N1CCN(C(=O)CC(NCc2cccnc2)c2ccccc2)CC1 (centres undefined)	> 3	0.029	–	–
Cc1ncccc1C(C#N)N1CCN(C(=O)CC(c2ccccc2)N(C)Cc2ccccc2)CC1 (centres undefined)	> 3	0.024	–	–
